These results are taken from paper PMC6477682 (Journal of the American Chemical Society, 2018).

The subject of assay [1] is S. aureus. The experiment in a line: Photoinactivation. Format: cell-based, Staphylococcus aureus. Conditions: at 1 µM and 2 µM, with and without photoirradiation (Figure 4c).
In assay [2] the test system is LOS- A. baumannii cells. Briefly: Photoinactivation of LOS- A. baumannii. Conditions: at the same concentrations, with and without photoirradiation (Figure 5c). Format: cell-based, Acinetobacter baumannii. The gist of the method:
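AB5075-derived LOS− strain grown to OD600~0.7, washed, diluted in PBS (pH 7.4) to ~1×10^8 cfu/mL, incubated 15 min with eosin-conjugated peptide (2 µM) or controls. Half the suspension irradiated 15 min with blue light (120 W lamp, fluorescein filter, 20X objective); the other half kept dark. Plated on LB agar + 10 µg/mL polymyxin b, 24 h. Killing from colony counts vs untreated PBS control; mean of two trials.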

Turning to `O=C1OC2(c3ccccc31)c1cc(Br)c(O)c(Br)c1Oc1c2cc(Br)c(O)c1Br` [eosin], in assay [1], the “S. aureus cell death, controls” value is “did not elicit cell death”. The “LOS- A. baumannii cell death, controls” value in assay [2] is listed as “did not elicit A. baumannii cell death”.
